Assay results published in ChEMBL document CHEMBL2321783, “Structure-activity relationships of peptides incorporating a bioactive reverse-turn heterocycle at the melanocortin receptors: identification of a 5800-fold mouse melanocortin-3 receptor (mMC3R) selective antagonist/partial agonist versus the mouse melanocortin-4 receptor (mMC4R)” (J Med Chem, 2013).

Columns and labels:
Type in all cases: functional, cell-based
[1] = biological target: Melanocortin receptor 5 (Mus musculus, UniProt P41149); test: Agonist activity at mouse MC5 receptor expressed in HEK293 cells after 6 hrs by cAMP-based beta-galactosidase reporter gene assay; settings: hek293
Sequence of Melanocortin receptor 5 (P41149 whole entry): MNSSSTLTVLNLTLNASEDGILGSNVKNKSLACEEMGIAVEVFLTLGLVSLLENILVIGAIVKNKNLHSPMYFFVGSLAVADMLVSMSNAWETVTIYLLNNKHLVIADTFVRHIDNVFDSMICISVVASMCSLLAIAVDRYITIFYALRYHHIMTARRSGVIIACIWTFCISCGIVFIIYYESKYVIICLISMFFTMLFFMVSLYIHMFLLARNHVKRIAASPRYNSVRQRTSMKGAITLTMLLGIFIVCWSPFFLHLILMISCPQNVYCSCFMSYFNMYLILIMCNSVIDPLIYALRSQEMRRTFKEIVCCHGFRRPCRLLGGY
Procedure, shortened: (§1)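 HEK-293 cells stably expressing the mouse receptor, kept in DMEM with 10% fetal calf serum, transfected with CRE/β-galactosidase reporter. Efficacy is relative to NDP-MSH on the same plate. EC50 is the mean of duplicate wells from three or more independent experiments, fitted by nonlinear least squares.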

[2] = biological target: Melanocortin receptor 4 (Mus musculus, UniProt P56450); test: Agonist activity at mouse MC4 receptor expressed in HEK293 cells after 6 hrs by cAMP-based beta-galactosidase reporter gene assay; settings: hek293; procedure, shortened: as §1
Sequence of Melanocortin receptor 4 (P56450 whole entry): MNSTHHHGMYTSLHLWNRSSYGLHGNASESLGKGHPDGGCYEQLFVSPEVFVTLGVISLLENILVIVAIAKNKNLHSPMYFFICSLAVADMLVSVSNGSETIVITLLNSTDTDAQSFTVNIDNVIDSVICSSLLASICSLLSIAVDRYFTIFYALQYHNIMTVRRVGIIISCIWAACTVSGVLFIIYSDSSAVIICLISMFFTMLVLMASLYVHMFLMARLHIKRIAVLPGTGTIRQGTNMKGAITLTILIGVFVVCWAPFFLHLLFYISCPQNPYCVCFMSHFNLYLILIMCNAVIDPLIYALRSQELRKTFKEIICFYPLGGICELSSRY

[3] = biological target: Melanocyte-stimulating hormone receptor (Mus musculus, UniProt Q01727); test: Agonist activity at mouse MC1 receptor expressed in HEK293 cells after 6 hrs by cAMP-based beta-galactosidase reporter gene assay; settings: hek293; procedure, shortened: as §1
Sequence of Melanocyte-stimulating hormone receptor (Q01727 whole entry): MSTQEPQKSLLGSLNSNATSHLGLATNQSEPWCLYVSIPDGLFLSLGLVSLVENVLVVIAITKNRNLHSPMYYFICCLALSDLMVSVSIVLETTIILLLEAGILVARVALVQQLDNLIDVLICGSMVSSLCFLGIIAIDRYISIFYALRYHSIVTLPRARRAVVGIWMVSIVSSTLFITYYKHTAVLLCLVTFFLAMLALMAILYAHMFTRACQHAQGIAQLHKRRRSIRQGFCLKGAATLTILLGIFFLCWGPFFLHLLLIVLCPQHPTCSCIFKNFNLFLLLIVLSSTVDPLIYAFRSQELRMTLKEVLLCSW

[4] = biological target: Melanocortin receptor 3 (Mus musculus, UniProt P33033); test: Agonist activity at mouse MC3 receptor expressed in HEK293 cells after 6 hrs by cAMP-based beta-galactosidase reporter gene assay; procedure, shortened: as §1
Sequence of Melanocortin receptor 3 (P33033 whole entry): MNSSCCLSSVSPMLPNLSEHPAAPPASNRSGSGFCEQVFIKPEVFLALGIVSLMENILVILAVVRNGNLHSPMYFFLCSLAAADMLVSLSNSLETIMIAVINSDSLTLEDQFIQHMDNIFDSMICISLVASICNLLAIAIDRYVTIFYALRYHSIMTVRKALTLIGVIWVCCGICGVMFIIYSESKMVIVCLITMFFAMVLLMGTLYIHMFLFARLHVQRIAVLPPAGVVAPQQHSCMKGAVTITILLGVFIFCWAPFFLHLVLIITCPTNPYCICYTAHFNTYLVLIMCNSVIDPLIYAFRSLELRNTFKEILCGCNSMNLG

Compound	EC50 [1]	EC50 [2]	EC50 [3]	EC50 [4]
C[C@@H]1NC(=O)[C@H](CC(N)=O)NC(=O)[C@H](Cc2c[nH]c3ccccc23)N2C[C@H](C)NC(=O)[C@@H](CSCC2=O)NC(=O)[C@@H](Cc2ccccc2)NC(=O)[C@H](Cc2cnc[nH]2)NC(=O)[C@@H](NC(=O)[C@@H](N)Cc2ccc(O)cc2)CSSC[C@@H](C(=O)N[C@@H](Cc2ccc(O)cc2)C(N)=O)NC(=O)[C@H](Cc2ccccc2)NC1=O	–	–	–	8070 nM
C[C@@H]1NC(=O)[C@H](CC(N)=O)NC(=O)[C@H](Cc2c[nH]c3ccccc23)N2C[C@H](CCCN=C(N)N)NC(=O)[C@@H](CSCC2=O)NC(=O)[C@@H](Cc2ccccc2)NC(=O)[C@H](Cc2cnc[nH]2)NC(=O)[C@@H](NC(=O)[C@@H](N)Cc2ccc(O)cc2)CSSC[C@@H](C(=O)N[C@@H](Cc2ccc(O)cc2)C(N)=O)NC(=O)[C@H](Cc2ccccc2)NC1=O	–	–	–	324 nM
C[C@@H]1NC(=O)[C@H](CC(N)=O)NC(=O)[C@H](Cc2c[nH]c3ccccc23)N2C[C@H](C)NC(=O)[C@H](CSCC2=O)NC(=O)[C@@H](Cc2ccccc2)NC(=O)[C@H](Cc2c[nH]cn2)NC(=O)[C@@H](NC(=O)[C@@H](N)Cc2ccc(O)cc2)CSSC[C@@H](C(=O)N[C@@H](Cc2ccc(O)cc2)C(N)=O)NC(=O)[C@H](Cc2ccccc2)NC1=O	850 nM	1300 nM	19 nM	–
C[C@@H]1NC(=O)[C@@H](NC(=O)[C@@H](N)Cc2ccc(O)cc2)CSSC[C@@H](C(=O)N[C@@H](Cc2ccc(O)cc2)C(N)=O)NC(=O)[C@H](Cc2ccccc2)NC(=O)[C@H](C)NC(=O)[C@H](CC(N)=O)NC(=O)[C@H](Cc2c[nH]c3ccccc23)N2C[C@H](CCCNC(=N)N)NC(=O)[C@H](CSCC2=O)NC(=O)[C@@H](Cc2ccccc2)NC1=O	690 nM	705 nM	52 nM	–
C[C@@H]1NC(=O)[C@H](CC(N)=O)NC(=O)[C@H](Cc2c[nH]c3ccccc23)N2C[C@H](CCCCNC(=N)N)NC(=O)[C@@H](CSCC2=O)NC(=O)[C@@H](Cc2ccccc2)NC(=O)[C@H](Cc2cnc[nH]2)NC(=O)[C@@H](NC(=O)[C@@H](N)Cc2ccc(O)cc2)CSSC[C@@H](C(=O)N[C@@H](Cc2ccc(O)cc2)C(N)=O)NC(=O)[C@H](Cc2ccccc2)NC1=O	–	–	–	1830 nM
C[C@@H]1NC(=O)[C@H](CC(N)=O)NC(=O)[C@H](Cc2c[nH]c3ccccc23)N2C[C@H](CCCNC(=N)N)NC(=O)[C@H](CSCC2=O)NC(=O)[C@@H](Cc2ccccc2)NC(=O)[C@H](Cc2ccccc2)NC(=O)[C@@H](NC(=O)[C@@H](N)Cc2ccc(O)cc2)CSSC[C@@H](C(=O)N[C@@H](Cc2ccc(O)cc2)C(N)=O)NC(=O)[C@H](Cc2ccccc2)NC1=O	415 nM	290 nM	1.94 nM	–
C[C@@H]1NC(=O)[C@H](CC(N)=O)NC(=O)[C@H](Cc2c[nH]c3ccccc23)N2C[C@H](CCCNC(=N)N)NC(=O)[C@@H](CSCC2=O)NC(=O)[C@@H](Cc2cccc3ccccc23)NC(=O)[C@H](Cc2cnc[nH]2)NC(=O)[C@@H](NC(=O)[C@@H](N)Cc2ccc(O)cc2)CSSC[C@@H](C(=O)N[C@@H](Cc2ccc(O)cc2)C(N)=O)NC(=O)[C@H](Cc2ccccc2)NC1=O	–	–	–	190 nM
C[C@@H]1NC(=O)[C@H](CC(N)=O)NC(=O)[C@H](Cc2c[nH]c3ccccc23)N2C[C@H](CCCNC(=N)N)NC(=O)[C@H](CSCC2=O)NC(=O)[C@@H](Cc2cccc3ccccc23)NC(=O)[C@H](Cc2c[nH]cn2)NC(=O)[C@@H](NC(=O)[C@@H](N)Cc2ccc(O)cc2)CSSC[C@@H](C(=O)N[C@@H](Cc2ccc(O)cc2)C(N)=O)NC(=O)[C@H](Cc2ccccc2)NC1=O	205 nM	130 nM	7.4 nM	–
C[C@@H]1NC(=O)[C@H](CC(N)=O)NC(=O)[C@H](Cc2c[nH]c3ccccc23)N2C[C@H](CCCCN)NC(=O)[C@@H](CSCC2=O)NC(=O)[C@@H](Cc2ccccc2)NC(=O)[C@H](Cc2cnc[nH]2)NC(=O)[C@@H](NC(=O)[C@@H](N)Cc2ccc(O)cc2)CSSC[C@@H](C(=O)N[C@@H](Cc2ccc(O)cc2)C(N)=O)NC(=O)[C@H](Cc2ccccc2)NC1=O	–	–	–	2540 nM
C[C@@H]1NC(=O)[C@H](CC(N)=O)NC(=O)[C@H](Cc2c[nH]c3ccccc23)N2C[C@H](CCCCNC(=N)N)NC(=O)[C@H](CSCC2=O)NC(=O)[C@@H](Cc2ccccc2)NC(=O)[C@H](Cc2c[nH]cn2)NC(=O)[C@@H](NC(=O)[C@@H](N)Cc2ccc(O)cc2)CSSC[C@@H](C(=O)N[C@@H](Cc2ccc(O)cc2)C(N)=O)NC(=O)[C@H](Cc2ccccc2)NC1=O	350 nM	965 nM	15 nM	–
C[C@@H]1NC(=O)[C@H](CC(N)=O)NC(=O)[C@H](Cc2c[nH]c3ccccc23)N2C[C@H](CCCNC(=N)N)NC(=O)[C@H](CSCC2=O)NC(=O)[C@@H]2CCCN2C(=O)[C@H](Cc2c[nH]cn2)NC(=O)[C@@H](NC(=O)[C@@H](N)Cc2ccc(O)cc2)CSSC[C@@H](C(=O)N[C@@H](Cc2ccc(O)cc2)C(N)=O)NC(=O)[C@H](Cc2ccccc2)NC1=O	1100 nM	5400 nM	5000 nM	–
C[C@@H]1NC(=O)[C@H](CC(N)=O)NC(=O)[C@H](Cc2c[nH]c3ccccc23)N2C[C@H](CCCCN)NC(=O)[C@H](CSCC2=O)NC(=O)[C@@H](Cc2ccccc2)NC(=O)[C@H](Cc2c[nH]cn2)NC(=O)[C@@H](NC(=O)[C@@H](N)Cc2ccc(O)cc2)CSSC[C@@H](C(=O)N[C@@H](Cc2ccc(O)cc2)C(N)=O)NC(=O)[C@H](Cc2ccccc2)NC1=O	460 nM	420 nM	30 nM	–
C[C@@H]1NC(=O)[C@H](CC(N)=O)NC(=O)[C@H](Cc2c[nH]c3ccccc23)N2C[C@H](CCCNC(=N)N)NC(=O)[C@H](CSCC2=O)NC(=O)[C@@H](Cc2ccccc2)NC(=O)[C@@H]2CCCN2C(=O)[C@@H](NC(=O)[C@@H](N)Cc2ccc(O)cc2)CSSC[C@@H](C(=O)N[C@@H](Cc2ccc(O)cc2)C(N)=O)NC(=O)[C@H](Cc2ccccc2)NC1=O	270 nM	240 nM	32 nM	–
C[C@@H]1NC(=O)[C@H](CC(N)=O)NC(=O)[C@H](Cc2ccc(-c3ccccc3)cc2)N2C[C@H](CCCNC(=N)N)NC(=O)[C@H](CSCC2=O)NC(=O)[C@@H](Cc2ccccc2)NC(=O)[C@H](Cc2c[nH]cn2)NC(=O)[C@@H](NC(=O)[C@@H](N)Cc2ccc(O)cc2)CSSC[C@@H](C(=O)N[C@@H](Cc2ccc(O)cc2)C(N)=O)NC(=O)[C@H](Cc2ccccc2)NC1=O	830 nM	980 nM	20 nM	–

The remaining lines, values ahead:

EC50 [1]	EC50 [2]	EC50 [3]	EC50 [4]	Compound
125 nM	210 nM	80 nM	–	C[C@@H]1NC(=O)[C@H](CC(N)=O)NC(=O)[C@H](C)N2C[C@H](CCCNC(=N)N)NC(=O)[C@H](CSCC2=O)NC(=O)[C@@H](Cc2ccccc2)NC(=O)[C@H](Cc2c[nH]cn2)NC(=O)[C@@H](NC(=O)[C@@H](N)Cc2ccc(O)cc2)CSSC[C@@H](C(=O)N[C@@H](Cc2ccc(O)cc2)C(N)=O)NC(=O)[C@H](Cc2ccccc2)NC1=O
29 nM	50 nM	14 nM	–	C[C@@H]1NC(=O)[C@H](CC(N)=O)NC(=O)[C@@H](Cc2ccc3ccccc3c2)N2C[C@H](CCCNC(=N)N)NC(=O)[C@H](CSCC2=O)NC(=O)[C@@H](Cc2ccccc2)NC(=O)[C@H](Cc2c[nH]cn2)NC(=O)[C@@H](NC(=O)[C@@H](N)Cc2ccc(O)cc2)CSSC[C@@H](C(=O)N[C@@H](Cc2ccc(O)cc2)C(N)=O)NC(=O)[C@H](Cc2ccccc2)NC1=O
46 nM	190 nM	8.7 nM	–	C[C@@H]1NC(=O)[C@H](CC(N)=O)NC(=O)[C@H](Cc2c[nH]c3ccccc23)N2C[C@H](CCCNC(=N)N)NC(=O)[C@H](CSCC2=O)NC(=O)[C@@H](Cc2ccc3ccccc3c2)NC(=O)[C@H](Cc2c[nH]cn2)NC(=O)[C@@H](NC(=O)[C@@H](N)Cc2ccc(O)cc2)CSSC[C@@H](C(=O)N[C@@H](Cc2ccc(O)cc2)C(N)=O)NC(=O)[C@H](Cc2ccccc2)NC1=O
9.8 nM	20 nM	0.5 nM	–	C[C@@H]1NC(=O)[C@H](CC(N)=O)NC(=O)[C@H](Cc2c[nH]c3ccccc23)N2C[C@H](CCCNC(=N)N)NC(=O)[C@H](CSCC2=O)NC(=O)[C@@H](Cc2ccc(I)cc2)NC(=O)[C@H](Cc2c[nH]cn2)NC(=O)[C@@H](NC(=O)[C@@H](N)Cc2ccc(O)cc2)CSSC[C@@H](C(=O)N[C@@H](Cc2ccc(O)cc2)C(N)=O)NC(=O)[C@H](Cc2ccccc2)NC1=O
52 nM	220 nM	6.2 nM	–	C[C@@H]1NC(=O)[C@H](CC(N)=O)NC(=O)[C@H](Cc2ccc3ccccc3c2)N2C[C@H](CCCNC(=N)N)NC(=O)[C@H](CSCC2=O)NC(=O)[C@@H](Cc2ccccc2)NC(=O)[C@H](Cc2c[nH]cn2)NC(=O)[C@@H](NC(=O)[C@@H](N)Cc2ccc(O)cc2)CSSC[C@@H](C(=O)N[C@@H](Cc2ccc(O)cc2)C(N)=O)NC(=O)[C@H](Cc2ccccc2)NC1=O
87 nM	760 nM	1.1 nM	–	C[C@@H]1NC(=O)[C@H](CC(N)=O)NC(=O)[C@H](Cc2c[nH]c3ccccc23)N2C[C@H](CCCNC(=N)N)NC(=O)[C@H](CSCC2=O)NC(=O)[C@@H](Cc2ccc(-c3ccccc3)cc2)NC(=O)[C@H](Cc2c[nH]cn2)NC(=O)[C@@H](NC(=O)[C@@H](N)Cc2ccc(O)cc2)CSSC[C@@H](C(=O)N[C@@H](Cc2ccc(O)cc2)C(N)=O)NC(=O)[C@H](Cc2ccccc2)NC1=O
46 nM	190 nM	2.4 nM	–	C[C@@H]1NC(=O)[C@H](CC(N)=O)NC(=O)[C@H](Cc2c[nH]c3ccccc23)N2C[C@H](CCCN=C(N)N)NC(=O)[C@H](CSCC2=O)NC(=O)[C@@H](Cc2ccccc2)NC(=O)[C@H](Cc2cnc[nH]2)NC(=O)[C@@H](NC(=O)[C@@H](N)Cc2ccc(O)cc2)CSSC[C@@H](C(=O)N[C@@H](Cc2ccc(O)cc2)C(N)=O)NC(=O)[C@H](Cc2ccccc2)NC1=O
